Screens deposited in PubChem by several laboratories.
A selection: hits, their analogues and other compounds. The true share with any hit is near 2.2%.
C8 TRAIL sens = sensitizes caspase-8 expressing cells to TRAIL; NB7+C8 cells + TRAIL, ATPlite viability luminescence; inhibition (viability loss, TRAIL sensitization), % at 10 µM; 360,000 compounds, 1% hits; AID 624354;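 active means compounds causing at least 50% loss of cell viability in the single-dose screen, relative to plate controls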
FLuc inh counter = inhibits firefly luciferase, flagging false hits in luciferase inhibition screens; AID 1006; inhibition, % at 10 µM; 200,000 compounds, 1.5% hits; ATPLite firefly luciferase biochemical luminescence, 10 min; P08659;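 active means inhibition above about 50% when tested at 10 µM, limit read from the data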
Target sequence (P08659 whole entry, looked up): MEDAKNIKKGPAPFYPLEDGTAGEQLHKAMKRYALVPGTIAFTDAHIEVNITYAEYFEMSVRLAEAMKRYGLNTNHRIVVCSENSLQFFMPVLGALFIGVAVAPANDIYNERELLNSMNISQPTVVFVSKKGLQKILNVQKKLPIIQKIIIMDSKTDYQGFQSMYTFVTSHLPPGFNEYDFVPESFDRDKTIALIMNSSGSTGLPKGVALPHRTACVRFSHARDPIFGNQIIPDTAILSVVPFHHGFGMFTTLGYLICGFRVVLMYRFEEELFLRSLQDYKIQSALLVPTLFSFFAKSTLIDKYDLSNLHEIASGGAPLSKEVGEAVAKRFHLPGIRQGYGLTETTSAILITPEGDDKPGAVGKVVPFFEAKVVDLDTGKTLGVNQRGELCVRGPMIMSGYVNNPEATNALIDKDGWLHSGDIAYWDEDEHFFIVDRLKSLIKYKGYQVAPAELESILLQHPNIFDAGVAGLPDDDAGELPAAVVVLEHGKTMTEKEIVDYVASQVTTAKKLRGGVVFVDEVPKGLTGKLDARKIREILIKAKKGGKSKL
PPC-1+TRAIL kill = kills PPC-1 cancer cells in the presence of TRAIL | PPC-1 cells + TRAIL, ATPLite viability luminescence | cell killing (% activity), % at 4 µM or 5 µM | 220,000 compounds, 0.41% hits;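 active means cell killing above 50% in the first pass at 4 µM, then a duplicate retest at 5 µM averaging 50% or more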;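 further: plate controls were cells with TRAIL plus DMSO for no effect and medium-only wells lacking cells for full effect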
STAT3 inh = inhibitors of IL-6 induced STAT3 signaling; AID 862; inhibition, % at 5.5 µM; U3A cells, IL-6 STAT3-luciferase reporter, luminescence; host cell line lacks STAT1; 190,000 compounds, 0.89% hits;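 active means inhibition above the mean inhibition across all screened compounds plus 3 SD, cut at about 44% in these data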;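 further: 0% = DMSO only wells and 100% = 100 µM nifuroxazide control wells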
FLuc act counter = affects firefly luciferase, flagging false hits in luciferase stimulation screens | P08659 | ATPlite luciferase biochemical, luminescence, 10 min; 0 = ATP-free wells, 1 = DMSO control | activation factor at 10 µM | 200,000 tested, under 10 active | AID 1027;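 active means luciferase activation factor, scaled between plate controls, of at least 2 with compound at 10 µM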
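Assay system – cell-free luciferase reagent · Medium – PBS-based ATP solution · Dosing – test compounds dosed from 2 mM stocks in 100% DMSO · Timing – 10 min, room temperature · Technique – light output (luminescence) · Measure – luminescence gain marking luciferase activators · Controls – No-ATP low control, compound-free enzyme-plus-ATP high control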
HSP90 inh = HSP90 refolding inhibition in rabbit reticulocyte lysate; 290,000 compounds, 0.91% hits; inhibition, % at 5.6 µM; luciferase refolding luminescence, 3 h; AID 1789;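 active means inhibition above the screen-wide mean plus 3 SD, computed separately per campaign, cut at about 16% in these data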;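 further: 0% = DMSO wells and 100% = 60 µM geldanamycin wells; inhibitors lower the luminescence because luciferase stays unfolded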
HSP90 inh confirm = confirmation of HSP90 inhibitors. shares compounds with HSP90 inh. rabbit reticulocyte lysate, luciferase refolding luminescence, 3 h. inhibition, % at 5.9 µM. 2,300 compounds, 64% hits. AID 1846; in the data active means inhibition above about 18%;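 further: 0% = vehicle wells and 100% = reference inhibitor wells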
FLuc counter = counter-screen for HSP90 inhibitors: inhibitors of firefly luciferase; shares compounds with HSP90 inh; purified native firefly luciferase, luminescence; inhibition, % at 5.9 µM; 2,300 compounds, 48% hits;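 active means inhibition above the mean inhibition of all tested sample wells plus 3 SD, cut at about 10% in these data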;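 further: 0% = DMSO with luciferase and 100% = wells lacking luciferase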
* hit, by the source's call.

`C=C1C2(C(=O)NCc3ccco3)CCC(C2)C1(C)C` (stereo unspecified) gave C8 TRAIL sens -1, FLuc inh counter -5, PPC-1+TRAIL kill -4, STAT3 inh -4, FLuc act counter 1, HSP90 inh 20*, HSP90 inh confirm -6 and FLuc counter -9.
COc1ccc(NC(=O)c2noc3c2CCC3)cc1 was read as C8 TRAIL sens 30, FLuc inh counter 38, PPC-1+TRAIL kill -6, STAT3 inh 10, FLuc act counter 0.6, HSP90 inh 27*, HSP90 inh confirm 20* and FLuc counter 31*.
Screening Cc1nnc(N/N=C/c2cc(C)n(-c3ccc(F)cc3)c2C)n1N returned C8 TRAIL sens 2, FLuc inh counter 0, PPC-1+TRAIL kill 14, STAT3 inh -10, FLuc act counter 1, HSP90 inh 19*, HSP90 inh confirm -6 and FLuc counter -7.
For COc1ccc2cc3cc(C(=O)NC4CC4)sc3nc2c1 the results were C8 TRAIL sens 77*, HSP90 inh 21*, HSP90 inh confirm 47* and FLuc counter 29*.
S=C(NCc1ccco1)N1CCN(Cc2ccco2)CC1 was read as C8 TRAIL sens -11, FLuc inh counter -5, PPC-1+TRAIL kill 13, STAT3 inh 8, FLuc act counter 1 and HSP90 inh -3.
CC(=O)Nc1cc2nn(-c3ccccc3)nc2cc1C was read as C8 TRAIL sens 46, HSP90 inh 21*, HSP90 inh confirm 32* and FLuc counter 21*.
O=C(CCNC(=O)c1ccco1)Nc1ccc(SC(F)F)cc1 was read as C8 TRAIL sens -3, FLuc inh counter 0, PPC-1+TRAIL kill 23, STAT3 inh 9, FLuc act counter 1 and HSP90 inh 2.
COc1ccc(-c2cn3cc(Cl)ccc3n2)cc1OC was read as C8 TRAIL sens 10, FLuc inh counter 27, PPC-1+TRAIL kill 7, STAT3 inh -32, FLuc act counter 0.7 and HSP90 inh 9.
CCn1nnc2cc(C(=O)NCCc3ccccc3F)ccc21 was read as C8 TRAIL sens 14, HSP90 inh 43*, HSP90 inh confirm 59* and FLuc counter 39*.
For COc1ccc(NC(=O)c2ccc(N(C)S(C)(=O)=O)cc2)cc1OC the results were C8 TRAIL sens 25, FLuc inh counter 16, PPC-1+TRAIL kill 25, STAT3 inh 5, FLuc act counter 0.8 and HSP90 inh 0.
Screening O=C(Nc1c(F)c(F)c(F)c(F)c1F)C1CCCCC1 returned C8 TRAIL sens -18, FLuc inh counter -7, PPC-1+TRAIL kill 6, STAT3 inh 14, FLuc act counter 1.1 and HSP90 inh 7.
Screening COc1ccc2c(c1OC)C(=O)OC2Nc1nc(-c2cc3ccccc3oc2=O)cs1 (stereo unspecified) returned C8 TRAIL sens 44, FLuc inh counter 36, PPC-1+TRAIL kill 8, STAT3 inh 24, FLuc act counter 0.6, HSP90 inh 64*, HSP90 inh confirm 14 and FLuc counter 2.
`Cc1ccc([C@H]2C[C@H](O)[C@@H](n3cc(C4CC4)nn3)CN2Cc2cccs2)cc1` gave C8 TRAIL sens -9.
`Cc1cc(N2CCC(C)CC2)n2ncc(-c3ccccc3)c2n1` gave C8 TRAIL sens 25, FLuc inh counter 39, PPC-1+TRAIL kill 7, STAT3 inh 29, FLuc act counter 0.6, HSP90 inh 45*, HSP90 inh confirm 59* and FLuc counter 56*.
`Cc1ccc(NS(=O)(=O)c2ccc(C(=O)Nc3nncs3)cc2)cc1` gave C8 TRAIL sens 13.
`CCN(CC)S(=O)(=O)c1ccc(C(=O)Nc2ccc(OCC(=O)N3CCOCC3)cc2)cc1` gave C8 TRAIL sens 4, FLuc inh counter 10, PPC-1+TRAIL kill 18, STAT3 inh -4, FLuc act counter 0.9 and HSP90 inh -2.
Screening CCCc1nnc(NC(=O)CCC(=O)N2CCC(C)CC2)s1 returned C8 TRAIL sens -13 and HSP90 inh 0.
Cc1c2n(c3ccccc13)CCN(C)C2 was read as C8 TRAIL sens 15.
For CC(=O)N1c2ccccc2Oc2cc3ccccc3cc21 the results were C8 TRAIL sens -5, FLuc inh counter -2, PPC-1+TRAIL kill 1, STAT3 inh -14, FLuc act counter 1, HSP90 inh 21*, HSP90 inh confirm 47* and FLuc counter -13.
COCC(C)n1c(SCC(=O)NC(=O)NC2CCCC2)nc2ccccc2c1=O (stereo unspecified) was read as C8 TRAIL sens 1.
Cc1c(Cl)cccc1NC(CC(=O)c1ccccc1)C(=O)O (stereo unspecified) was read as C8 TRAIL sens -2, FLuc inh counter -1, PPC-1+TRAIL kill 22, STAT3 inh -22, FLuc act counter 1 and HSP90 inh -3.
For C(=N\Nc1nc2ccccc2[nH]1)/c1c[nH]c2ccccc12 the results were C8 TRAIL sens -16, FLuc inh counter 30, PPC-1+TRAIL kill -17, STAT3 inh -15, FLuc act counter 0.7 and HSP90 inh -4.
Screening CCS(=O)(=O)c1ccc(C(=O)NC2CC2)c(Cl)c1Cl returned C8 TRAIL sens -9, FLuc inh counter -5, PPC-1+TRAIL kill -12, STAT3 inh 7, FLuc act counter 1.1 and HSP90 inh 2.
`COc1cccc(N2CCN(C(=O)c3ccc4nc(N5CCC(C)CC5)sc4c3)CC2)c1` gave PPC-1+TRAIL kill 15, HSP90 inh 74*, HSP90 inh confirm 76* and FLuc counter 54*.
Screening CN(C)c1ccc(C=c2c3ccccc3n3c2cc(-c2ccc(Cl)cc2)[n+]3C)cc1 returned C8 TRAIL sens 45.
Screening O=C(/C=C/Nc1ccc(Br)cc1F)c1ccccc1 returned C8 TRAIL sens 94*, FLuc inh counter 96*, PPC-1+TRAIL kill 80*, STAT3 inh 90*, FLuc act counter 0, HSP90 inh 23*, HSP90 inh confirm 84* and FLuc counter 78*.
Cc1ccc(C(=O)Nc2ccc3ncccc3c2)cc1 was read as C8 TRAIL sens 90*, HSP90 inh 50*, HSP90 inh confirm 71* and FLuc counter 58*.
Screening O=C(O)CSc1nnc(Cn2nnc3ccccc32)n1CCc1ccccc1 returned C8 TRAIL sens -8, FLuc inh counter 0, PPC-1+TRAIL kill 3, STAT3 inh 10, FLuc act counter 1, HSP90 inh 25*, HSP90 inh confirm -8 and FLuc counter -5.
